UHRF1 binding: UHRF1 methyl-DNA binding inhibition; Q96T88; UHRF1 binding to methylated oligo, TR-FRET; inhibition, % at 4.4 µM; hit rate 0.75% among 370,000; AID 687016; in the data active = inhibition above about 21%;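 also: UHRF1 SRA domain binding a hemimethylated CpG hairpin DNA probe; 0% = median of test compound wells and 100% = reference inhibitor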
NSD2 HMT inh: NSD2 (human) methyltransferase inhibition. NSD2 peptide methylation, AlphaScreen, 120 min. hit rate 0.54% among 310,000. O96028. AID 743445. inhibition, % at 12.5 µM; in the data active = inhibition above about 50%
TDP2 inh: TDP2 (human) inhibition, absorbance primary screen; recombinant TDP2, T5PNP hydrolysis, p-nitrophenol absorbance 415 nm; inhibition, % at 12.8 µM; hit rate 0.34% among 370,000; AID 720702;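 active = inhibition above the mean of all tested compounds plus 3 SD, set per campaign, cut at about 25% in these data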;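 also: 0% = DMSO with enzyme and 100% = buffer with substrate but no TDP2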
Target sequence (O95551 whole entry, looked up): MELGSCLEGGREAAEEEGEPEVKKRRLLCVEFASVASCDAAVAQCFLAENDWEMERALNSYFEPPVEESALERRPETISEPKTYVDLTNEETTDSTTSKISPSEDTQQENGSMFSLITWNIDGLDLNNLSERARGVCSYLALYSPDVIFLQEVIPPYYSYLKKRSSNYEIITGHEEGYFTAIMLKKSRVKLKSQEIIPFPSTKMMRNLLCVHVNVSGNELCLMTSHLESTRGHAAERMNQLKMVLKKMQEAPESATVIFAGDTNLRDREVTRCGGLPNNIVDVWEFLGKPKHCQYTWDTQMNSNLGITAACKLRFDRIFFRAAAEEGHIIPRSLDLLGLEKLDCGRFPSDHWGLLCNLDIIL
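Read-out basis: percent inhibition. System: recombinant human TDP2. Buffer or medium: Mg2+-containing Tris-HCl buffer, pH 7.5. Repeats: single replicate. Timing: reaction 2 h, 37 °C. Benchmarks: high control without enzyme, low control DMSO plus TDP2. Probe or stimulus: 5 mM T5PNP. Doses: 12.8 µM only. Measured by: epi absorbance of p-nitrophenol freed from T5PNP by hydrolysis.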
CASP6 VEID inh: inhibitors of human caspase-6; inhibition, % at 12.5 µM; AID 686996; hit rate 0.53% among 350,000; P55212; purified caspase-6, Z-VEID-R110 cleavage fluorescence;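 active = mean inhibition across replicates at least about 35%, with every replicate also reaching that limit, limit read from the data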;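 also: 0% = median of neutral control wells and 100% = no fluorescence left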
Target sequence (P55212 24-179 limits assumed): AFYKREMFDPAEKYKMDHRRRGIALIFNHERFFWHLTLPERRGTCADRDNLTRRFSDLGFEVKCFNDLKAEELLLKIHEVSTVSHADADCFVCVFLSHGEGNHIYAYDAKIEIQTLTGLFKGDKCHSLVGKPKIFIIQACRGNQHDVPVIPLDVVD
Target sequence (P55212 194-293 limits assumed): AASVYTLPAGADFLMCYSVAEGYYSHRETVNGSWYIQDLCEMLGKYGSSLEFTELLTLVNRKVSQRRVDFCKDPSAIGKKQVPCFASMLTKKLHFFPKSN
MBD2 inh: inhibitors of human MBD2 binding to methylated oligonucleotide; Q9UBB5; hit rate 0.31% among 370,000; inhibition, % at 4.4 µM; TR-FRET; in the data active = inhibition above about 13%
LEDGF integ inh: blocks HIV-1 LEDGF/p75-dependent DNA integration. hit rate 0.64% among 370,000. TR-FRET IN-LEDGF/p75 DNA integration, Eu/Cy5. inhibition, % at 3.7 µM. AID 743269;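 active = inhibition above the screen-wide mean plus 3 SD, cut at about 13% in these data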;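 also: signal is the Cy5 over europium emission ratio at 671 and 618 nm; 0% = plate median of compound wells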
The depositor's hits bear a star. The list is not random: actives were taken first. Their share in the collection is about 1.8%.

For C/C(=N/NC(=O)CSc1nc2ccccc2n1C)c1ccco1 the results were UHRF1 binding 83.0*, NSD2 HMT inh 2.1, TDP2 inh 5.9, CASP6 VEID inh -0.1, MBD2 inh -5.2 and LEDGF integ inh 0.6.
For CN(C)CCNC(=O)c1ccccc1-c1ccccc1 the results were UHRF1 binding -1.5, NSD2 HMT inh -7.0, TDP2 inh -1.6, MBD2 inh 0.2 and LEDGF integ inh -2.8.
O=C(CCc1ccccc1)N[C@@H]1c2ccccc2CC[C@H]1OCc1ccccc1 was read as UHRF1 binding 22.6*, TDP2 inh -9.2, CASP6 VEID inh 4.1, MBD2 inh 5.1 and LEDGF integ inh 6.5.
CCOC(=O)c1cnc(Nc2nc3ccccc3o2)nc1CN1CCN(C)CC1 was read as UHRF1 binding -4.5, TDP2 inh -4.1, MBD2 inh -3.3 and LEDGF integ inh 17.9*.
For CCOC(=O)c1nn(-c2ccc(OC)cc2)c(=O)c2c(N)scc12 the results were UHRF1 binding 3.7, NSD2 HMT inh 12.5, TDP2 inh 5.8, CASP6 VEID inh 44.5*, MBD2 inh -5.8 and LEDGF integ inh 2.9.
Screening Oc1ccc(NC(=S)N=Nc2c(O)[nH]c3ccc(Br)cc23)cc1 returned UHRF1 binding -4.1, TDP2 inh -3.7, CASP6 VEID inh 15.7, MBD2 inh 2.1 and LEDGF integ inh 0.8.
`COc1ccc(-n2nnnc2C(c2cc3ccccc3o2)N2CCN(C/C=C/c3ccccc3)CC2)cc1` (stereo not drawn) gave UHRF1 binding 22.6*, TDP2 inh -11.1, CASP6 VEID inh -5.1, MBD2 inh 5.3 and LEDGF integ inh 10.4.
For COc1cccc(N(CC(=O)NCCSc2ccc(Cl)cc2)S(C)(=O)=O)c1 the results were UHRF1 binding 27.1*, NSD2 HMT inh -2.7, TDP2 inh 22.2, CASP6 VEID inh -0.7, MBD2 inh 9.7 and LEDGF integ inh 4.9.
Screening CCOc1ccc2[nH]c3c(NCCc4ccc(OC)c(OC)c4)ncnc3c2c1 returned UHRF1 binding 45.2*, NSD2 HMT inh -2.9, TDP2 inh 1.3, CASP6 VEID inh 1.0, MBD2 inh 2.2 and LEDGF integ inh -7.3.
N/C(=N\OC(=O)Cc1cccs1)c1ccccc1 was read as UHRF1 binding 20.9*, NSD2 HMT inh -1.1, TDP2 inh 7.2, MBD2 inh 8.8 and LEDGF integ inh -2.2.
COc1ccc(/C=C/C(=O)NCCNC(=O)c2ccccc2)cc1OC was read as UHRF1 binding 24.6*, NSD2 HMT inh -3.8, TDP2 inh 12.8, CASP6 VEID inh 0.7, MBD2 inh 4.4 and LEDGF integ inh 2.3.
CCN1CC(=O)N2[C@@H](CO)[C@H](c3ccc(-c4ccccc4F)cc3)[C@@H]2C1 was read as CASP6 VEID inh 1.1.
Screening COc1ccccc1S(=O)(=O)N1CC[C@@H]2[C@H]1c1cc(-c3ccccc3F)ccc1N[C@@H]2CO returned CASP6 VEID inh 0.0.
For CCOC(=O)C(=O)Nc1nc(-c2ccccc2)c(-c2ccccc2)o1 the results were UHRF1 binding 1.2, TDP2 inh -13.7, CASP6 VEID inh 1.0, MBD2 inh -1.8 and LEDGF integ inh 0.1.
Cc1ccc(/C(N)=N/OC(=O)Cc2cccc3ccccc23)cc1 was read as UHRF1 binding 23.5*, NSD2 HMT inh 0.5, TDP2 inh -7.6, CASP6 VEID inh -0.4, MBD2 inh 6.5 and LEDGF integ inh 0.2.
O=C(C[C@H]1C=C[C@@H](NC(=O)CN2CCOCC2)[C@H](CO)O1)NCc1cccc(F)c1 was read as CASP6 VEID inh -1.8.
`CO[C@H]1CN(C)C(=O)c2ccc(NC(=O)NC(C)C)cc2OC[C@@H](C)N(C(=O)CN(C)C)C[C@@H]1C` gave CASP6 VEID inh -0.8.
Screening COCCCNC(=O)C1CCN(S(=O)(=O)c2ccc3nc4c(c(C(=O)O)c3c2)CCCCC4)CC1 returned UHRF1 binding 1.3, NSD2 HMT inh 42.0, TDP2 inh 10.7, CASP6 VEID inh -0.5, MBD2 inh 1.3 and LEDGF integ inh -2.4.
COc1ccc2c3c([nH]c2c1)[C@H](CO)N(C(=O)C1CCOCC1)CC31CN(Cc2nccs2)C1 was read as CASP6 VEID inh -4.8.
Screening O=C(C[C@H]1CC[C@@H]2[C@H](COC[C@@H](O)CN2S(=O)(=O)c2cccc(Cl)c2)O1)Nc1ccccc1 returned CASP6 VEID inh -3.8.
For O=C1c2ccccc2NC2(CCCC2)N1O the results were UHRF1 binding 80.1*, NSD2 HMT inh -0.9, TDP2 inh 3.0, MBD2 inh 1.8 and LEDGF integ inh -2.4.
`C[C@H](O)C#Cc1cnc2c(c1)C(=O)N([C@H](C)CO)C[C@@H](C)[C@@H](CN(C)C(=O)CN1CCOCC1)O2` gave CASP6 VEID inh -4.7.
`O=C(NCc1ccccc1)c1cc(C2CCCN(S(=O)(=O)c3cccc4cccnc34)C2)on1` (stereo not drawn) gave UHRF1 binding 0.0, NSD2 HMT inh 0.5, TDP2 inh -3.7, CASP6 VEID inh 0.3, MBD2 inh 0.4 and LEDGF integ inh 1.0.
For COc1ccc(CN(C)C[C@@H]2OCCCC[C@H](C)Oc3ccc(NC(=O)Nc4ccc(C(F)(F)F)cc4)cc3C(=O)N([C@H](C)CO)C[C@H]2C)cc1 the results were CASP6 VEID inh -5.1.
`C[C@H]1C=C(C(=O)N2CCN(Cc3ccc4c(c3)OCO4)CC2)O[C@@H](OCCCCO)C1` gave CASP6 VEID inh 0.1.
`CC1(C)CC(=O)C2=C(C1)OC(N)=C(C#N)C2c1cccs1` (stereo not drawn) gave UHRF1 binding 1.7, NSD2 HMT inh 0.3, TDP2 inh 3.7, CASP6 VEID inh -1.5, MBD2 inh -1.3 and LEDGF integ inh 0.0.
O=C(C1CCCCC1)N1CC2(C1)[C@@H](c1ccccc1)[C@@H](CO)N2C(=O)NC1CCCC1 was read as CASP6 VEID inh 1.2.
`COc1ccc(NC2=C(C(C)=O)C(c3ccccc3)C(C(C)=O)C(C)(O)C2)cc1` (stereo not drawn) gave UHRF1 binding 61.3*, NSD2 HMT inh 8.5, TDP2 inh 0.2, CASP6 VEID inh -0.9, MBD2 inh 1.3 and LEDGF integ inh -2.7.
Screening C[C@H]1CN([C@@H](C)CO)C(=O)Cc2cc(NC(=O)CCC(F)(F)F)ccc2O[C@@H]1CN(C)C(=O)Nc1cccc2ccccc12 returned CASP6 VEID inh 0.4.
O=S(=O)(c1ccc2nc(N3CCN(c4ccc(F)cc4)CC3)ccc2c1)N1CCCCC1 was read as UHRF1 binding 24.5*, NSD2 HMT inh 2.1, TDP2 inh -3.4, CASP6 VEID inh 1.0, MBD2 inh 12.1 and LEDGF integ inh 4.6.
For COc1ccccc1Nc1ccc2c(O)cc(S(=O)(=O)O)cc2c1 the results were UHRF1 binding 47.4*, NSD2 HMT inh 109.9*, TDP2 inh 0.3, CASP6 VEID inh 87.6*, MBD2 inh 24.4* and LEDGF integ inh 35.8*.

High-throughput results deposited in PubChem BioAssay by several laboratories.
